Source: ChEMBL document CHEMBL1155277, “Synthesis of new 4-isopropylthiazole hydrazide analogs and some derived clubbed triazole, oxadiazole ring systems--a novel class of potential antibacterial, antifungal and antitubercular agents” (Eur J Med Chem, 2009)
In brackets after ≈: the same amount, converted by molar mass.

What was measured:
Pseudomonas aeruginosa = experiment: Antimicrobial activity against Pseudomonas aeruginosa ATCC 10145 after 24 hrs by broth microdilution method; format: functional; settings: ATCC 10145, 24 h
How it was run: (§1)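 Broth microdilution in tubes. Compounds were dissolved at 10 mg in 1 mL DMSO and diluted in Mueller-Hinton Broth for bacteria or Sabouraud Liquid Medium for yeasts and A. niger. Final concentrations were 1–500 µg/mL (1, 2, 4, 8, 16, 31.25, 62.5, 125, 250, 500), with DMSO at most 1% v/v. Inoculum was 10^5 cfu/mL, incubated at 37 °C for 24 h. MIC was the lowest concentration giving complete growth inhibition. Media and media-plus-DMSO served as growth controls.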

Staphylococcus aureus = experiment: Antimicrobial activity against Staphylococcus aureus ATCC 11632 after 24 hrs by broth microdilution method; format: functional; settings: ATCC 11632, 24 h; how it was run: as §1
Bacillus subtilis = experiment: Antimicrobial activity against Bacillus subtilis ATCC 60511 after 24 hrs by broth microdilution method; format: functional; settings: ATCC 60511, 24 h; how it was run: as §1
Escherichia coli = experiment: Antimicrobial activity against Escherichia […] after 24 hrs by broth microdilution method; format: functional; how it was run: as §1
Aspergillus niger = experiment: Antimicrobial activity against Aspergillus niger ATCC 6275 after 24 hrs by broth microdilution method; format: functional; settings: ATCC 6275, 24 h; how it was run: as §1
Klebsiella pneumoniae = experiment: Antimicrobial activity against Klebsiella pneumoniae ATCC 10031 after 24 hrs by broth microdilution method; format: functional; settings: ATCC 10031, 24 h; how it was run: as §1
[1] = system: Mycobacterium tuberculosis; experiment: Antitubercular activity against Mycobacterium tuberculosis H37Rv after 21 days by broth dilution assay; format: functional; settings: 504 h
How it was run: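 H37Rv frozen stock in Middlebrook 7H9 broth with 10% albumin-dextrose-catalase and 0.2% glycerol, thawed and diluted to 10⁵ cfu mL⁻¹. Compounds dissolved in DMSO, diluted in broth (final DMSO 1.3%). U-tubes inoculated, incubated 37 °C for 21 days. Growth scored visually against drug-free and inoculum-free controls and isoniazid. MIC = lowest concentration inhibiting […] of starting population.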

Saccharomyces cerevisiae = experiment: Antimicrobial activity against Saccharomyces cerevisiae ATCC 9763 after 24 hrs by broth microdilution method; format: functional; settings: ATCC 9763, 24 h; how it was run: as §1
Candida tropicalis = experiment: Antimicrobial activity against Candida tropicalis ATCC 1369 after 24 hrs by broth microdilution method; format: functional; settings: ATCC 1369, 24 h; how it was run: as §1
Enterococcus faecalis = experiment: Antimicrobial activity against Streptococcus faecalis ATCC 14506 after 24 hrs by broth microdilution method; format: functional; settings: ATCC 14506, 24 h; how it was run: as §1
A549 = experiment: Cytotoxicity against human A549 cell at 250 uM by MTT assay relative to control; format: cell-based; settings: a549, 250 µM
How it was run: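 A549 lung adenocarcinoma cells were grown with 10% and 0.2% FBS. Compounds were held as 10 mM DMSO stocks and diluted in culture medium; cells were treated at 250 µM. Viability was read by MTT reduction against untreated cells and a DMSO vehicle control. The work was done as two experiments, each with triplicate readings.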

Row | SMILES | MIC (Pseudomonas aeruginosa) [µg/mL] | MIC (Staphylococcus aureus) [µg/mL] | MIC (Bacillus subtilis) [µg/mL] | MIC (Escherichia coli) [µg/mL] | MIC (Aspergillus niger) [µg/mL] | MIC (Klebsiella pneumoniae) [µg/mL] | MIC [1] [µg/mL] | MIC (Saccharomyces cerevisiae) [µg/mL] | MIC (Candida tropicalis) [µg/mL] | MIC (Enterococcus faecalis) [µg/mL] | Activity (A549) [%]
1 | CC(C)c1csc(C(=O)N/N=C/c2ccc(N(C)C)cc2)n1 | 31.2 (≈ 98.8 µM) | 250 (≈ 790 µM) | 125 (≈ 395 µM) | 31.2 (≈ 98.8 µM) | 62.5 (≈ 198 µM) | 125 (≈ 395 µM) | 125 (≈ 395 µM) | 250 (≈ 790 µM) | 125 (≈ 395 µM) | 125 (≈ 395 µM) | 
2 | CC(C)c1csc(C(=O)N/N=C/c2ccc(O)cc2)n1 | 16 (≈ 55.3 µM) | 125 (≈ 432 µM) | 125 (≈ 432 µM) | 31.2 (≈ 108 µM) | 31.2 (≈ 108 µM) | 31.2 (≈ 108 µM) | 125 (≈ 432 µM) | 31.2 (≈ 108 µM) | 16 (≈ 55.3 µM) | 125 (≈ 432 µM) | 
3 | CC(C)c1csc(C(=O)N/N=C/c2cccc(Cl)c2Cl)n1 | 31.2 (≈ 91.3 µM) | 250 (≈ 730 µM) | 31.2 (≈ 91.3 µM) | 16 (≈ 46.7 µM) | 125 (≈ 365 µM) | 31.2 (≈ 91.3 µM) | 125 (≈ 365 µM) | 16 (≈ 46.7 µM) | 31.2 (≈ 91.3 µM) | 31.2 (≈ 91.3 µM) | 
4 | CC(C)c1csc(C(=O)NN)n1 | 125 (≈ 675 µM) | 250 (≈ 1350 µM) | 250 (≈ 1350 µM) | 125 (≈ 675 µM) | 125 (≈ 675 µM) | 250 (≈ 1350 µM) | 125 (≈ 675 µM) | 250 (≈ 1350 µM) | 500 (≈ 2700 µM) | 125 (≈ 675 µM) | 
5 | CC(C)=NNC(=O)c1nc(C(C)C)cs1 | 125 (≈ 555 µM) | 250 (≈ 1110 µM) | 125 (≈ 555 µM) | 125 (≈ 555 µM) | 500 (≈ 2220 µM) | 125 (≈ 555 µM) | 125 (≈ 555 µM) | 500 (≈ 2220 µM) | 125 (≈ 555 µM) | 125 (≈ 555 µM) | 
6 | C/C(=N/NC(=O)c1nc(C(C)C)cs1)c1ccc(Br)cc1 | 125 (≈ 341 µM) | 250 (≈ 683 µM) | 125 (≈ 341 µM) | 250 (≈ 683 µM) | 125 (≈ 341 µM) | 125 (≈ 341 µM) | 31.2 (≈ 85.3 µM) | 31.2 (≈ 85.3 µM) | 125 (≈ 341 µM) | 250 (≈ 683 µM) | 
7 | C/C(=N/NC(=O)c1nc(C(C)C)cs1)c1ccc(O)cc1 | 125 (≈ 412 µM) | 125 (≈ 412 µM) | 250 (≈ 824 µM) | 125 (≈ 412 µM) | 125 (≈ 412 µM) | 250 (≈ 824 µM) | 125 (≈ 412 µM) | 31.2 (≈ 103 µM) | 31.2 (≈ 103 µM) | 125 (≈ 412 µM) | 
8 | COc1cc(C2OC(c3nc(C(C)C)cs3)=NN2C(C)=O)cc(OC)c1OC (configuration not stated) | 16 (≈ 39.5 µM) | 62.5 (≈ 154 µM) | 16 (≈ 39.5 µM) | 31.2 (≈ 77.1 µM) | 16 (≈ 39.5 µM) | 31.2 (≈ 77.1 µM) | 31.2 (≈ 77.1 µM) | 31.2 (≈ 77.1 µM) | 16 (≈ 39.5 µM) | 16 (≈ 39.5 µM) | 50
9 | CC(C)c1csc(C(=O)N/N=C/c2ccccc2)n1 | 16 (≈ 58.5 µM) | 500 (≈ 1830 µM) | 125 (≈ 457 µM) | 31.2 (≈ 114 µM) | 31.2 (≈ 114 µM) | 125 (≈ 457 µM) | 250 (≈ 915 µM) | 62.5 (≈ 229 µM) | 62.5 (≈ 229 µM) | 125 (≈ 457 µM) | 
10 | CC(=O)N1N=C(c2nc(C(C)C)cs2)OC1c1cccc(Cl)c1Cl (configuration not stated) | 31.2 (≈ 81.3 µM) | 125 (≈ 325 µM) | 16 (≈ 41.6 µM) | 125 (≈ 325 µM) | 31.2 (≈ 81.3 µM) | 125 (≈ 325 µM) | 62.5 (≈ 163 µM) | 16 (≈ 41.6 µM) | 16 (≈ 41.6 µM) | 16 (≈ 41.6 µM) | 
11 | CC(C)c1csc(-c2nnc(S)n2N)n1 | 16 (≈ 66.3 µM) | 125 (≈ 518 µM) | 8 (≈ 33.1 µM) | 31.2 (≈ 129 µM) | 8 (≈ 33.1 µM) | 31.2 (≈ 129 µM) | 8 (≈ 33.1 µM) | 16 (≈ 66.3 µM) | 8 (≈ 33.1 µM) | 31.2 (≈ 129 µM) | 50
12 | CC(=O)NNC(=O)c1nc(C(C)C)cs1 | 125 (≈ 550 µM) | 500 (≈ 2200 µM) | 250 (≈ 1100 µM) | 250 (≈ 1100 µM) | 500 (≈ 2200 µM) | 125 (≈ 550 µM) | 125 (≈ 550 µM) | 500 (≈ 2200 µM) | 125 (≈ 550 µM) | 125 (≈ 550 µM) | 
13 | C/C(=N/NC(=O)c1nc(C(C)C)cs1)c1ccccc1 | 250 (≈ 870 µM) | 250 (≈ 870 µM) | 250 (≈ 870 µM) | 125 (≈ 435 µM) | 250 (≈ 870 µM) | 125 (≈ 435 µM) | 125 (≈ 435 µM) | 500 (≈ 1740 µM) | 500 (≈ 1740 µM) | 250 (≈ 870 µM) | 
